Source: ChEMBL document CHEMBL2384959, “Sesquiterpenes and alkaloids from the roots of Alangium chinense” (J Nat Prod, 2013)
Activity calls are given as the source filed them. The calls are words filed in the database; no cut-off is given here.

Legend:
BV-2 = assay: Inhibition of LPS-induced nitric oxide production in […] BV2 cells after 24 hrs by spectrophotometry; type: functional, cell-based; conditions: Mus musculus, BV-2, 24 h
Procedure, shortened: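 BV2 microglial cells pre-cultured 24 h, then exposed to a range of concentrations and stimulated with E. coli 055:B5 LPS (300 ng/mL) for 24 h. Nitrite in the supernatant was measured with Griess reagent (1% sulfanilamide in 5% H3PO4 plus 0.1% N-(1-naphthyl)ethylenediamine, 1:1) for 20 min at room temperature, read at 550 nm against a sodium nitrite standard curve. Untreated cells served as negative control and curcumin as positive control.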

A549 = assay: Cytotoxicity against human A549 cells by MTT assay; type: functional, cell-based
HCT-8 = assay: Cytotoxicity against human HCT8 cells by MTT assay; type: functional, cell-based
A2780 = assay: Cytotoxicity against human A2780 cells by MTT assay; type: functional, cell-based
Bel-7402 = assay: Cytotoxicity against human Bel7402 cells by MTT assay; type: functional, cell-based
BGC-823 = assay: Cytotoxicity against human BGC823 cells by MTT assay; type: functional, cell-based
Coxsackievirus = assay: Antiviral activity against Coxsackievirus B3 infected in african green monkey Vero cells assessed as inhibition of virus-induced cytopathic effect; type: functional, organism-based
Procedure, shortened: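 Confluent Vero monolayers infected with 100 TCID50 Cox B3; 1 h adsorption at 37 °C, PBS wash, then maintenance medium (MEM + 2% FBS) ± graded compound concentrations at 37 °C. CPE scored once virus control reached 4+; IC50 by Reed and Muench. Ribavirin positive control.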

Liver microsomes = assay: Antioxidant activity in rat liver microsome assessed as inhibition of Fe2+-cysteine-induced lipid peroxidation after 15 mins; type: functional
Procedure, shortened: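 Rat liver microsomes (1.0 mg microsomal protein in 1 mL 0.1 M PBS, pH 7.4) incubated with […] cysteine plus test sample, 37 °C, 15 min; peroxidation started with 0.05 mM FeSO4. […] Vitamin E positive control.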

Row | Molecule | IC50 (BV-2) [µM] | Activity (A549) | Activity (HCT-8) | Activity (A2780) | Activity (Bel-7402) | Activity (BGC-823) | IC50 (Coxsackievirus) [µM] | IC50 (Liver microsomes; read-out: IC50) [µM] | IC50 (Liver microsomes)
1 | Oc1ccccc1CN1CCCC[C@@H]1c1cccnc1 [(2R)-N-HYDROXYBENZYLANABASINE] | > 20 | inactive | inactive | inactive | inactive | inactive |  |  | 
2 | NC(=O)c1ncn([C@@H]2O[C@H](CO)[C@@H](O)[C@H]2O)n1 [RIBAVIRIN] |  |  |  |  |  |  | 222 |  | 
3 | CC1=C2OC[C@@H](C)c3c(O)cc(C)c(c32)C(=O)C1=O |  | inactive | inactive | inactive | inactive | inactive | 3.1 | 17.8 | 
4 | Oc1ccccc1CN1CCCCC1c1cccnc1 (racemic) |  | inactive | inactive | inactive | inactive | inactive | > 20 |  | 
5 | Oc1ccccc1CN1CCCCC1(O)c1cccnc1 (racemic) |  | inactive | inactive | inactive | inactive | inactive | > 20 |  | 
6 | COc1cc(/C=C/C(=O)CC(=O)/C=C/c2ccc(O)c(OC)c2)ccc1O [CURCUMIN] | 3.1 |  |  |  |  |  |  |  | 
7 | C[C@@H]1CC[C@@H]2C(C)(C)O[C@@H]3[C@H](C)C(=O)C=C1[C@@]32O |  | inactive | inactive | inactive | inactive | inactive |  |  | 
8 | Cc1cc2c(cc1O)[C@@](C)(O)C(=O)C=C2C(C)C [LACINILENE C] |  | inactive | inactive | inactive | inactive | inactive | 15.4 | 39.8 | 
9 | Oc1ccccc1CN1CCCC[C@@]1(O)c1cccnc1 |  | inactive | inactive | inactive | inactive | inactive |  |  | 
10 | VITAMIN E |  |  |  |  |  |  |  | 54.2 | 
11 | COc1c(OC)c2nccc3c4ccccc4n(c1=O)c23 [4,5-DIMETHOXYCANTHIN-6-ONE] |  | inactive | inactive | inactive | inactive | inactive | 7.4 |  | Not Active
12 | Oc1ccccc1CN1CCCC[C@H]1c1cccnc1 [(2S)-N-HYDROXYBENZYLANABASINE] | 6.7 | inactive | inactive | inactive | inactive | inactive |  |  | 
13 | Oc1ccccc1CN1CCCC[C@]1(O)c1cccnc1 |  | inactive | inactive | inactive | inactive | inactive |  |  | 
14 | COC(=O)c1c(O)cc(C(C)C)c2cc(C)c(O)cc12 |  | inactive | inactive | inactive | inactive | inactive | 11.3 | 4.9 | 
15 | Cc1cc2c(C(C)C)cc(O)c(C)c2cc1O |  | inactive | inactive | inactive | inactive | inactive | 10.1 | 3.8 | 
16 | Cc1cc2c(C(C)C)ccc(C)c2cc1O |  | inactive | inactive | inactive | inactive | inactive | 5.3 | 4.3 | 
17 | Cc1cc2c(C(C)C)cc(O)c(C=O)c2cc1O |  | inactive | inactive | inactive | inactive | inactive | 1.4 | 14.7 | 
18 | CC1=Cc2c(C(C)C)ccc(C)c2C(=O)C1=O |  | inactive | inactive | inactive | inactive | inactive | > 20 |  | Not Active
19 | Cc1cc2c(c(O)c1O)[C@@H](C)CC[C@@H]2C(C)C [(1S,4R)-7,8-DIHYDROXYCALAMENENE] |  | inactive | inactive | inactive | inactive | inactive | 7.4 |  | Not Active
20 | CO[C@]1(C)C(=O)C=C(C(C)C)c2cc(C)c(O)cc21 |  | inactive | inactive | inactive | inactive | inactive | > 20 | 23.8 | 
21 | CC1=C2OCC(C)c3ccc(C)c(c32)C(=O)C1=O (stereo unspecified) [MANSONONE E] |  | inactive | inactive | inactive | inactive | inactive | 4.7 | 45.7 | 
22 | CC1=C(O)C(=O)c2c(C)ccc3c(C)cnc1c23 |  | inactive | inactive | inactive | inactive | inactive | > 20 | 3.9 | 
